This passage reports IC90 and Activity results from ChEMBL document CHEMBL4138064, “Diazabicyclo analogues of maraviroc: synthesis, modeling, NMR studies and antiviral activity” (Medchemcomm, 2017).

In general, IC90 refers to the concentration at which the effect reaches the 90% level.

Series [1] concerns Human immunodeficiency virus 1. Briefly: Antiviral activity against CCR5-dependent HIV1 SF162 infected in human TZM-bl cells assessed as reduction in virus infection incubated for 48 hrs by luciferase reporter gene based viral neutralization assay. The series is classed as functional. The following applies: Human immunodeficiency virus 1, SF162, TZM-bl. In a few lines: (§1)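 Env-pseudotyped viruses made in 293T cells by proviral DNA transfection and titred by luciferase in TZM-bl cells. 200 TCID50 of virus preincubated 1 h at 37 °C with serially diluted compound (10 to 0.001 μM) in D-MEM/10% FBS. 10^4 TZM-bl cells per well with 15 μg/mL DEAE-dextran were then added, 37 °C, 48 h and 72 h. Four replicates per point. Luciferase read-out.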

Series [2] has as its system Human immunodeficiency virus 1. Briefly: Antiviral activity against CCR5-dependent HIV1 clade B isolate QH0692 infected in human TZM-bl cells assessed as reduction in virus infection incubated for 48 hrs by luciferase reporter gene based viral neutralization assay. The format is functional. The following applies: Human immunodeficiency virus 1, clade B isolate QH0692, TZM-bl. The gist of the method:
as §1
A general note: In a reporter assay the amount or activity of a reporter protein is the signal.

Series [3] has as its system Human immunodeficiency virus 1. Briefly: Antiviral activity against CCR5-dependent HIV1 clade B isolate 6535 infected in human TZM-bl cells assessed as reduction in virus infection incubated for 48 hrs by luciferase reporter gene based viral neutralization assay. The series is classed as functional. The conditions noted are these: Human immunodeficiency virus 1, clade B isolate 6535, TZM-bl. The gist of the method: as §1

Series [4] deals with Human immunodeficiency virus 1. The series can be described thus: Antiviral activity against CCR5-dependent HIV1 clade B isolate PVO infected in human TZM-bl cells assessed as reduction in virus infection incubated for 48 hrs by luciferase reporter gene based viral neutralization assay. The series is classed as functional. The conditions noted are these: Human immunodeficiency virus 1, clade B isolate PVO. The gist of the method: as §1

The test system of series [5] is Human immunodeficiency virus 1. Briefly: Antiviral activity against CCR5-dependent HIV1 clade B isolate AC10 infected in human TZM-bl cells assessed as reduction in virus infection incubated for 48 hrs by luciferase reporter gene based viral neutralization assay. The format is functional. The following applies: Human immunodeficiency virus 1, clade B isolate AC10, 48 h. The gist of the method: as §1

For series [6], the system named is Human immunodeficiency virus 1. Briefly: Antiviral activity against CCR5-dependent HIV1 cladC isolate ZM214 infected in human TZM-bl cells assessed as reduction in virus infection incubated for 48 hrs by luciferase reporter gene based viral neutralization assay. The conditions noted are these: Human immunodeficiency virus 1, cladC isolate ZM214, TZM-bl. The format is functional. In a few lines:
as §1

Series [7] relates to Vesicular stomatitis virus. The series can be described thus: Antiviral activity against VSV G SVA.MLV#922 infected in human TZM-bl cells assessed as reduction in virus infection incubated for 48 hrs by luciferase reporter gene based viral neutralization assay. The series is classed as functional. The conditions noted are these: G SVA.MLV#922, TZM-bl. In a few lines: as §1

Series [8] concerns Human immunodeficiency virus 1. The series can be described thus: Antiviral activity against CXCR4-dependent HIV1 HXB2 infected in human TZM-bl cells assessed as reduction in virus infection incubated for 48 hrs by luciferase reporter gene based viral neutralization assay. The series is classed as functional. The following applies: Human immunodeficiency virus 1, HXB2, TZM-bl. In a few lines:
as §1

The test system of series [9] is Human immunodeficiency virus 1. The series can be described thus: Antiviral activity against CCR5-dependent HIV1 SF162 infected in human TZM-bl cells assessed as reduction in virus infection incubated for 72 hrs by luciferase reporter gene based viral neutralization assay. The format is functional, organism-based. In a few lines:
(§2)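 Single-round infection of TZM-bl cells with env-pseudotyped virus at 200 TCID50, preincubated 1 h at 37 °C with serial compound dilutions (10 to 0.001 μM) in D-MEM with 10% FBS. TZM-bl cells (10^4/well) carrying 15 μg/mL DEAE-dextran were then added and cultured 48 and 72 h at 37 °C, 5% CO2. Luciferase RLU were read in four replicates per point. IC90 was the 90% RLU drop versus virus-only wells, minus cell-only background.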

Series [10] deals with Human immunodeficiency virus 1. The series can be described thus: Antiviral activity against CCR5-dependent HIV1 clade B isolate QH0692 infected in human TZM-bl cells assessed as reduction in virus infection incubated for 72 hrs by luciferase reporter gene based viral neutralization assay. The format is functional, organism-based. The gist of the method:
as §2

For series [11], the system named is Human immunodeficiency virus 1. The series can be described thus: Antiviral activity against CCR5-dependent HIV1 clade B isolate 6535 infected in human TZM-bl cells assessed as reduction in virus infection incubated for 72 hrs by luciferase reporter gene based viral neutralization assay. The format is functional, organism-based. The gist of the method: as §2

The test system of series [12] is Human immunodeficiency virus 1. Briefly: Antiviral activity against CCR5-dependent HIV1 clade B isolate PVO infected in human TZM-bl cells assessed as reduction in virus infection incubated for 72 hrs by luciferase reporter gene based viral neutralization assay. The format is functional, organism-based. The gist of the method:
as §2

In series [13] the test system is Human immunodeficiency virus 1. Briefly: Antiviral activity against CCR5-dependent HIV1 clade B isolate AC10 infected in human TZM-bl cells assessed as reduction in virus infection incubated for 72 hrs by luciferase reporter gene based viral neutralization assay. The series is classed as functional, organism-based. In a few lines:
as §2

The test system of series [14] is Human immunodeficiency virus 1. Briefly: Antiviral activity against CCR5-dependent HIV1 cladC isolate ZM214 infected in human TZM-bl cells assessed as reduction in virus infection incubated for 72 hrs by luciferase reporter gene based viral neutralization assay. The format is functional, organism-based. The gist of the method: as §2
Series [15] concerns Vesicular stomatitis virus. Briefly: Antiviral activity against VSV G SVA.MLV#922 infected in human TZM-bl cells assessed as reduction in virus infection incubated for 72 hrs by luciferase reporter gene based viral neutralization assay. The series is classed as functional, organism-based. In a few lines:
as §1

Series [16] has as its system Human immunodeficiency virus 1. The series can be described thus: Antiviral activity against CXCR4-dependent HIV1 HXB2 infected in human TZM-bl cells assessed as reduction in virus infection incubated for 72 hrs by luciferase reporter gene based viral neutralization assay. The format is functional, organism-based. In a few lines: as §2
For series [17], the system named is TZM. Briefly: Toxicity in human TZM-bl cells assessed as reduction in cell proliferation at 10 uM incubated for 48 hrs by trypan blue staining based assay.
The subject of series [18] is TZM. Briefly: Toxicity in human TZM-bl cells assessed as reduction in cell proliferation at 10 uM incubated for 72 hrs by trypan blue staining based assay.

Structures are written as SMILES. The source made the active and inactive calls. No cut-off for these calls is given here.

For the compound `Cc1nnc(C(C)C)n1N1CC2CCCC(C1)N2CC[C@H](NC(=O)C1CCC(F)(F)CC1)c1ccccc1`, the concentration for an effect of 90% (IC90) in series [1], in [2], in series [3], in [4], in [5] and in series [6] was 90 to 3540 nM each time. Besides, the 90% effect concentration (IC90) in series [7] and in series [8] was greater than 10000 nM throughout. In addition, the outcome in series [9], in [10], in series [11], in [12], in series [13] and in [14] was Active. Moreover, the outcome in series [15] and in series [16] was Active. In addition, the Activity entry with TZM [17] and in the series with TZM [18] was “Non-Toxic” in each case.

Regarding `Cc1nnc(C(C)C)n1N1CC2CCC(C1)N2CC[C@H](NC(=O)C1CCC(F)(F)CC1)c1ccccc1`, the IC90 in series [1], in [2], in series [3], in series [4], in [5] and in [6] was 20 to 1520 nM in each case. For the same compound, the IC90 in series [7] and in series [8] was greater than 10000 nM each time. Further, the outcome in [9], in series [10], in [11], in series [12], in series [13] and in series [14] was Active. In addition, the outcome in [15] and in [16] was Active. For the same compound, the Activity entry with TZM [17] and in the series on TZM [18] was “Non-Toxic” in each case.

In the case of `Cc1nnc(C(C)C)n1[C@H]1C[C@H]2CC[C@@H](C1)N2CC[C@H](NC(=O)C1CCC(F)(F)CC1)c1ccccc1` [MARAVIROC], the IC90 in series [1], in series [2], in series [3], in [4], in series [5] and in series [6] was 80 to 470 nM each time. Moreover, the IC90 in [7] and in series [8] was greater than 10000 nM each time. Moreover, the result in series [9], in series [10], in series [11], in series [12], in series [13] and in series [14] was Active. For the same compound, the outcome in series [15] and in series [16] was Active.

Consider `Cc1nnc(C(C)C)n1[C@@H]1C[C@H]2CC[C@@H](C1)N2CC[C@H](NC(=O)C1CCC(F)(F)CC1)c1ccccc1` [MARAVIROC], for which the Activity result in the series with TZM [17] and with TZM [18] was “Non-Toxic” each time.
